How the values were obtained:
[1] = molecular target: Aldo-keto reductase family 1 member B1 (Rattus norvegicus, UniProt P07943); experiment: Inhibitory activity against rat lens aldose reductase (RLAR).
[2] = molecular target: T1, Aldo-keto reductase family 1 member B1 (Homo sapiens, UniProt P15121); experiment: Inhibitory activity against human placental aldose reductase (HPAR)
Procedure, shortened: (§1)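 Human placental aldose reductase was purified at 4 °C. Enzyme activity was read photometrically at 340 nm, with 10 mM DL-glyceraldehyde as substrate. IC50 values came from simple linear regressions of Marquardt-Levenberg iterative curve fitting.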

[3] = molecular target: T1, Aldo-keto reductase family 1 member B1; experiment: Inhibitory activity against human placental aldose reductase in Orange A column at day 2; procedure, shortened: as §1
[4] = molecular target: T1, Aldo-keto reductase family 1 member B1; experiment: Inhibitory activity against human placental aldose reductase in 30 -70% (NH4)2SO4.
[5] = molecular target: T1, Aldo-keto reductase family 1 member B1; experiment: Inhibitory activity against human placental aldose reductase in Sepharose 4B column at day 7
[6] = molecular target: T1, Aldo-keto reductase family 1 member B1; experiment: Inhibitory activity against human placental aldose reductase in Orange A column at day 8
[7] = molecular target: T1, Aldo-keto reductase family 1 member B1; experiment: Inhibitory activity against human placental aldose reductase in Sepharose 4B column at day 1; procedure, shortened: as §1
[8] = molecular target: T1, Aldo-keto reductase family 1 member B1; experiment: Inhibitory activity against human placental aldose reductase (HPAR).; procedure, shortened: as §1
[9] = molecular target: T1, Aldo-keto reductase family 1 member B1; experiment: Inhibitory activity against human placental aldose reductase in Sepharose 4B column at time 1
[10] = molecular target: T1, Aldo-keto reductase family 1 member B1; experiment: (§2) Inhibitory activity against human placental aldose reductase in Orange A column at time 2
[11] = molecular target: T1, Aldo-keto reductase family 1 member B1; experiment: as §2; procedure, shortened: as §1; remark: listed apart in the source

`O=C(OCc1ccccc1)c1cc(=O)c2ccc(O)cc2o1` was tested. Which IC50 [1] did it give?
Its IC50 is 2.5 µM.

What about the IC50 [2] of the same compound?
The IC50 was 3.2 µM.

Which results are given for `O=c1c(Cl)c(-c2nn[nH]n2)oc2ccccc12`?
IC50 [3]: 280 µM; IC50 [4]: 4.1 µM; IC50 [5]: 39 µM; IC50 [6]: 200 µM; IC50 [7]: 38 µM

What does the source list for `O=C(O)c1ccc2nc3cc(O)ccc3c(=O)n2c1`?
IC50 [3]: 19 µM; IC50 [4]: 4.5 µM; IC50 [5]: 7.2 µM; IC50 [6]: 7.3 µM; IC50 [7]: 5 µM

What does the source list for `CCOC(=O)C(=O)Nc1cc([N+](=O)[O-])cc(C(=O)O)c1O`?
IC50 [3]: 3.2 µM; IC50 [4]: 7.3 µM; IC50 [5]: 8.3 µM; IC50 [6]: 4 µM; IC50 [7]: 4.5 µM

For `CC(C)OC(=O)c1cc(=O)c2ccc(O)cc2o1`, which IC50 [1] is on record?
The IC50 was 3.1 µM.

What about the IC50 [2] of the same compound?
Its IC50 is 4.3 µM.

For `O=C(O)c1cc(=O)c2ccc(O)cc2o1`, which IC50 [1] is on record?
Its IC50 is 2.2 µM.

And the IC50 [8]?
Its IC50 is 1.8 µM.

How did the IC50 [4] turn out when `CC1OC(O)C(O)C(O)C1Oc1c(-c2ccc(O)c(O)c2)oc2cc(O)cc(O)c2c1=O` (stereo not drawn) was run?
The IC50 was 7.1 µM.

What about the IC50 [5] of the same compound?
Its IC50 is 16 µM.

And the IC50 [9]?
Its IC50 is 14 µM.

And the IC50 [6]?
Its IC50 is 9 µM.

What about the IC50 [10] of the same compound?
Its IC50 is 16 µM.

Which results are given for `O=C(O)C1=CC(=O)C2C=CC(O)=CC2O1` (stereo not drawn)?
IC50 [3]: 5.9 µM; IC50 [4]: 1.8 µM; IC50 [5]: 3.9 µM; IC50 [6]: 3.1 µM; IC50 [7]: 4.7 µM

`CCOC(=O)c1cc(=O)c2ccc(O)cc2o1` was tested. Which IC50 [1] did it give?
Its IC50 is 2.3 µM.

And the IC50 [2]?
The IC50 was 5 µM.

With `O=C(O)CN1C(=O)c2cccc3cccc(c23)C1=O` [ALRESTATIN] as the compound, how does the IC50 [4] read?
Its IC50 is 6.5 µM.

And the IC50 [5]?
The IC50 was 34 µM.

What about the IC50 [9] of the same compound?
The IC50 was 22 µM.

What about the IC50 [6] of the same compound?
The IC50 was 79 µM.

What about the IC50 [11] of the same compound?
Its IC50 is 140 µM.

Reference: ChEMBL document CHEMBL1122895, “Aldose reductase inhibitors: a potential new class of agents for the pharmacological control of certain diabetic complications” (J Med Chem, 1985)
